The values below come from ChEMBL document CHEMBL4715843, “NO-releasing STAT3 inhibitors suppress BRAF-mutant melanoma growth” (Eur J Med Chem, 2020).

Assay [1] deals with T1, Signal transducer and activator of transcription 3 (Homo sapiens, UniProt P40763). As to the kind of experiment: Displacement of FAM-labeled 5-GpYLPQTV-NH2 from recombinant GST-tagged STAT3 (unknown origin) preincubated for 30 mins followed by FAM-labeled 5-GpYLPQTV-NH2 addition and measured after 30 mins by fluorescence assay. Conditions: time 60.0 min. In outline: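 GST-STAT3 (2 µM) was bound to GST beads for 1 h at 4 °C in PBS with 0.1% β-mercaptoethanol, then washed. Bead slurry was incubated with compound dilutions (2.25% DMSO, duplicate) and FAM-GpYLPQTV-NH2 peptide. Resin was washed by vacuum filtration and fluorescence read at ex 485/em 535 nm. % displacement was set against the no-compound signal; two independent experiments.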

Assay [2] addresses T1, Signal transducer and activator of transcription 3. As to the kind of experiment: Inhibition of STAT3 phosphorylation at S727 residue in human SB-590885-sensitive 451Lu cells measured after 12 hrs by Western blot analysis. The note with it: dose 10-25 µM. In a few lines: (§1)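 451 Lu and MEL 1617 pairs, sensitive and resistant; resistant lines maintained in RPMI with 1 µM PLX4720. Treated with 10 and 25 µM for 12 h versus DMSO. Lysates (60 µg protein, 10% SDS-PAGE) immunoblotted for Ser727- and Tyr705-phospho-STAT3, total STAT3, total PAX3, with actin.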
(A western blot detects proteins with antibodies after separation by electrophoresis.)

For assay [3] the target is unchanged. As to the kind of experiment: Inhibition of STAT3 phosphorylation at Y705 residue in human SB-590885-resistant 451Lu cells measured after 12 hrs by Western blot analysis. The note with it: dose 10-25 µM. In outline:
as §1

The next assay relates to HFF. As to the kind of experiment: Cytotoxicity against HFF assessed as inhibition of cell proliferation by MTS assay. In kind it is cell-based, Homo sapiens. The note with it: hff. (In general: Tetrazolium dyes change colour on reduction, which living cells bring about.)
Assay [4] deals with T1, Signal transducer and activator of transcription 3. In words: Inhibition of STAT3 in human SB-590885-resistant 451Lu cells assessed as reduction in STAT3 transcriptional activity measured after 12 hrs by Dual-luciferase reporter gene assay. In a few lines: (§2)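 Cells co-transfected with inducible STAT3-responsive firefly luciferase and constitutive Renilla luciferase constructs (40:1) using Lipofectamine 3000. After 48 h, dose series in DMSO vehicle applied for 12 h, followed by dual-luciferase readout. Firefly signal normalized to Renilla and compared with untreated cells. Run in triplicate; IC50 taken from dose–response curves.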
Background: A reporter such as luciferase makes a cellular process visible.

A short description of assay [5]: Drug metabolism in pH 7.4 phosphate buffer assessed as nitric oxide release at 100 uM measured after 2 hrs by Griess reagent based colorimetric method. In a few lines: (§3)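 Compound at 100 µM was held at room temperature in pH 7.4 phosphate buffer with 5 mM DTT and 2% DMSO for 2 or 48 h. Griess reagent was added, and after 30 min absorbance was read at 548 nm. NO release (mol NO/mol compound) was derived from a sodium nitrite calibration curve.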

Assay [6] addresses T1, Signal transducer and activator of transcription 3. As to the kind of experiment: Inhibition of STAT3 in human SB-590885-resistant MEL1617 cells assessed as reduction in STAT3 transcriptional activity measured after 12 hrs by Dual-luciferase reporter gene assay. In kind it is cell-based. In a few lines:
as §2

Assay [7] in a line: Antiproliferative activity against human SB-590885-resistant 451Lu cells assessed as reduction in cell viability measured after 48 hrs by MTS assay. It counts as functional. In a few lines: (§4)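 Melanoma lines were grown in RPMI-1640 with Glutamax at 37 °C and 5% CO2. The resistant 451 Lu-R and MEL 1617-R sublines were maintained with 1 µM PLX4720. Cells were incubated with vehicle or inhibitor over a dose range, and viability was read by MTS assay in triplicate.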

Assay [8] has as its target T1, Signal transducer and activator of transcription 3. As to the kind of experiment: Inhibition of STAT3 in human SB-590885-sensitive MEL1617 cells assessed as reduction in STAT3 transcriptional activity measured after 12 hrs by Dual-luciferase reporter gene assay. It counts as cell-based. In outline: as §2
Assay [9] is described as follows: Drug metabolism in pH 7.4 phosphate buffer assessed as nitric oxide release at 100 uM measured after 48 hrs by Griess reagent based colorimetric method. In a few lines: as §3
For assay [10], the target named is T1, Signal transducer and activator of transcription 3. In words: Inhibition of STAT3 in human SB-590885-sensitive 451Lu cells assessed as reduction in STAT3 transcriptional activity measured after 12 hrs by Dual-luciferase reporter gene assay. In outline: as §2
In assay [11] the test system is A-375. As to the kind of experiment: Potentiation of compound II-induced cytotoxicity against human A375 cells assessed as compound II IC50 at 12.5 uM measured after 48 hrs by MTS assay (reference value: 16.2 +/- 1.6 uM). It counts as functional, cell-based. The note with it: A-375, 48 h.
The target of assay [12] is T1, Signal transducer and activator of transcription 3. As to the kind of experiment: Inhibition of STAT3 phosphorylation at Y705 residue in human SB-590885-sensitive MEL1617 cells at 10 to 25 uM measured after 12 hrs by Western blot analysis. In kind it is cell-based. Conditions: dose 10-25 µM. In outline: as §1
The target is the same in assay [13]. As to the kind of experiment: Inhibition of STAT3 phosphorylation at S727 residue in human SB-590885-resistant 451Lu cells measured after 12 hrs by Western blot analysis. Conditions: dose 10-25 µM. In a few lines:
as §1

For assay [14] the target is unchanged. In words: Inhibition of STAT3 in human SB-590885-resistant MEL1617 cells assessed as reduction in PAX3 expression at 10 to 25 uM measured after 12 hrs by Western blot analysis. It counts as cell-based. The note with it: dose 10-25 µM. In outline: as §1
Assay [15] concerns A-375. As to the kind of experiment: Cytotoxicity against human A-375 cells assessed as inhibition of cell proliferation measured after 48 hrs by MTS assay. Conditions: A-375, 48 h. In kind it is functional, cell-based. In outline: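 Cells were exposed to a dose range of inhibitor for 48 h, and viability was read by MTS assay in triplicate. GI50 was taken as the concentration giving 50% growth inhibition, averaged from three independent experiments. A375 was cultured in RPMI-1640 with Glutamax. A549 and NCI-H157 were kept in RPMI-1640, and MIA PaCa-2 and U87-MG in DMEM.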

For assay [16], the target named is T1, Signal transducer and activator of transcription 3. In words: Inhibition of STAT3 phosphorylation at Y705 residue in human SB-590885-resistant MEL1617 cells at 10 to 25 uM measured after 12 hrs by Western blot analysis. The note with it: dose 10-25 µM. It counts as cell-based. In a few lines:
as §1

Assay [17] can be described thus: Antiproliferative activity against human SB-590885-sensitive MEL1617 cells assessed as reduction in cell viability measured after 48 hrs by MTS assay. It counts as functional, cell-based. Conditions: MEL1617, 48 h. In outline:
as §4

The target in assay [18] is T1, Signal transducer and activator of transcription 3. In words: Inhibition of STAT3 in human SB-590885-sensitive 451Lu cells assessed as reduction in PAX3 expression measured after 12 hrs by Western blot analysis. The note with it: dose 10-25 µM. In outline: as §1
Assay [19] has the same target. In words: Inhibition of STAT3 in human SB-590885-resistant 451Lu cells assessed as reduction in PAX3 expression measured after 12 hrs by Western blot analysis. Conditions: dose 10-25 µM. In a few lines: as §1
The target is the same in assay [20]. As to the kind of experiment: Inhibition of STAT3 phosphorylation at Y705 residue in human SB-590885-sensitive 451Lu cells measured after 12 hrs by Western blot analysis. Conditions: dose 10-25 µM. In a few lines: as §1
The nature of assay [21]: Antiproliferative activity against human SB-590885-resistant MEL1617 cells assessed as reduction in cell viability measured after 48 hrs by MTS assay. It counts as functional, cell-based. In a few lines: as §4
The target of assay [22] is T1, Signal transducer and activator of transcription 3. In words: Inhibition of STAT3 in human SB-590885-sensitive MEL1617 cells assessed as reduction in PAX3 expression at 10 to 25 uM measured after 12 hrs by Western blot analysis. Conditions: dose 10-25 µM. It counts as cell-based. In outline: as §1
The next assay deals with MCF-10A. In words: Cytotoxicity against human MCF-10A cells assessed as inhibition of cell proliferation by MTS assay. The note with it: mcf-10a. It counts as cell-based.
Assay [23] in a line: Antiproliferative activity against human SB-590885-sensitive 451Lu cells assessed as reduction in cell viability measured after 48 hrs by MTS assay. It counts as functional. In outline: as §4
Assay [24] deals with T1, Signal transducer and activator of transcription 3. In words: Inhibition of STAT3 phosphorylation at S727 residue in human SB-590885-sensitive MEL1617 cells at 10 to 25 uM measured after 12 hrs by Western blot analysis. It counts as cell-based. The note with it: dose 10-25 µM. In a few lines:
as §1

Assay [25] has the same target. As to the kind of experiment: Inhibition of STAT3 phosphorylation at S727 residue in human SB-590885-resistant MEL1617 cells at 10 to 25 uM measured after 12 hrs by Western blot analysis. It counts as cell-based. Conditions: dose 10-25 µM. In a few lines:
as §1

Each structure is given as a SMILES string. The source made the active and inactive calls. The rule behind the calls is not given here.

T1 sequence (P40763 whole entry): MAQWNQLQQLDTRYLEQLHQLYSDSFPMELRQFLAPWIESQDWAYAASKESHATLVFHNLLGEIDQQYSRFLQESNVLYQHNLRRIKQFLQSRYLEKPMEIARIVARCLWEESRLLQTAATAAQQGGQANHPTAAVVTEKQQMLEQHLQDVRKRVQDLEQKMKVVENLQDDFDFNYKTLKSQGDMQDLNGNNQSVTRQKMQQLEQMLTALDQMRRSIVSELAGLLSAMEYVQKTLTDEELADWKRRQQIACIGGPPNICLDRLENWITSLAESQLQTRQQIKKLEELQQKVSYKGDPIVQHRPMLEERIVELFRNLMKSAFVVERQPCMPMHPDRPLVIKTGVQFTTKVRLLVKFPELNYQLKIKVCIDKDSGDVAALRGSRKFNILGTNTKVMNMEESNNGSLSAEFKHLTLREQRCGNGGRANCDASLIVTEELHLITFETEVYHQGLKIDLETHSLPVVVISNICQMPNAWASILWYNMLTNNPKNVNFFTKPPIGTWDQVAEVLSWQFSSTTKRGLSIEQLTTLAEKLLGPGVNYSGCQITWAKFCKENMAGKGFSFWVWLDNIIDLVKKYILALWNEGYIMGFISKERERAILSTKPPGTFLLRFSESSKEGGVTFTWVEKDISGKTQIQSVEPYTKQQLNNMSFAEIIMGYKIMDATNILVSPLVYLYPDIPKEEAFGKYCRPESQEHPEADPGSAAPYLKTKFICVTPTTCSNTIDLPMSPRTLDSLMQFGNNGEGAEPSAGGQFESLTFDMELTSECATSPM

For `COc1ccc2nc(-c3ccc(Cl)cc3)cc(-c3nnc(SCC(=O)Nc4ccc(/C(C)=N\O)cc4)n3-c3ccccc3)c2c1`, the inhibition result in assay [1], in assay [2], in assay [3], in assay [12], in assay [13] and in assay [14] was “inactive” throughout. Besides, the inhibition result in assay [16], in assay [18], in assay [19], in assay [20], in [22] and in assay [24] was “inactive” each time. Further, the inhibition result in assay [25] was “inactive”. Also, the IC50 result in the assay on HFF was “Not Active”; in [4], 40.5 µM; in assay [6] it was 35.2 µM; in assay [7] (Homo sapiens, 451Lu, 48 h, read-out: IC50) it was over 50 µM; in assay [8] it was 75 µM; in assay [10], 54 µM. The IC50 with A-375 [11] is 6.8 µM; with A-375 [15], over 100 µM; in [17] it was over 50 µM; in assay [21] (Homo sapiens, MEL1617, 48 h, read-out: IC50) it was over 50 µM; in the assay with MCF-10A, “Not Active”; in assay [23] it was over 50 µM. Besides, the Drug metabolism in assay [5] worked out at 15%; in assay [9], 30%.

For the compound `COc1ccc2nc(-c3ccc(OC)c(OC)c3)cc(-c3nnc(SCC(=O)Nc4ccc(/C(C)=N\O)cc4)n3-c3ccccc3)c2c1`, the inhibition entry in [2], in assay [3], in assay [12], in assay [13], in [14] and in assay [16] was “inactive” each time. Besides, the inhibition result in [18], in assay [19], in assay [20], in assay [22], in assay [24] and in assay [25] was “inactive” in each case. The Drug metabolism was 15% in [5] and 30% in [9].

`CCCS(=O)(=O)Nc1ccc(F)c(C(=O)c2c[nH]c3ncc(Cl)cc23)c1F` [PLX-4720]: the IC50 result in assay [7] (451lu) was “Not Active”; in [17], 0.084 µM; in [21] (mel1617), “Not Active”; in assay [23], 0.062 µM.

The IC50 is the concentration needed to halve the response being measured.
